Screening data (PubChem)
MLL AF4-AF9 inh: blocks AF4 peptide binding to human AF9. inhibition, % at 10 µM. AlphaScreen, biotin-AF4 peptide binding to FLAG-AF9. AID 651704. hit rate 0.47% among 350,000;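 active = every replicate reaching a set inhibition limit, whatever the replicate mean, cut at about 25% in these data; inconclusive = mean inhibition reaches that limit but some replicates miss it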;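 also: 0% = plate neutral control median and 100% = total signal loss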
FN deposit inh: fibronectin deposition inhibition | AH1F fibroblasts, Alexa488-fibronectin deposition fluorescence, overnight | inhibition, % at 12.6 µM | hit rate 0.086% among 350,000;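 active = mean inhibition across replicates of 30% or more, regardless of how many single replicates reach that level; inconclusive = mean under 30% yet at least half of replicates reach 30%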;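 also: positive control wells lacked labelled fibronectin entirely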
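Measured by – fluorescence 485/525 nm · System – AH1F fibroblast monolayer, labelled fibronectin deposition · Amount – 10000 cells per well · Buffer or medium – serum-reduced DMEM (2% serum) · Doses – single dose, pinned · Also added – fluorescent fibronectin at 24 nM final · Schedule – 1 h cell attachment, overnight exposure to compound and label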
ERp5 inh: inhibitors of human ERp5 | hit rate 0.05% among 350,000 | ERp5 insulin aggregation, absorbance 650 nm, 90 min | inhibition, % at 9.99 µM | Q15084;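 active = mean replicate inhibition above about 25%, with every replicate also reaching it, limit read from the data, passing the limit was not always enough; inconclusive = only one of those two criteria met; inactive = neither criterion met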
FGF22 binding-1: FGF22 (human) thermal shift binding | Q9HCT0 | recombinant FGF22 thermal shift, SYPRO orange fluorescence; percent of sucrose octasulfate shift, DMSO zero | activity (Tm shift, normalised), % at 9.99 µM | hit rate 1.5% among 340,000;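 active = mean Tm shift, scaled 0 neutral to 100 positive control, at about 1.3% or above, every replicate too, limit read from the data; inconclusive = no clear call, values can overlap the other calls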
Target sequence (Q9HCT0 whole entry, looked up): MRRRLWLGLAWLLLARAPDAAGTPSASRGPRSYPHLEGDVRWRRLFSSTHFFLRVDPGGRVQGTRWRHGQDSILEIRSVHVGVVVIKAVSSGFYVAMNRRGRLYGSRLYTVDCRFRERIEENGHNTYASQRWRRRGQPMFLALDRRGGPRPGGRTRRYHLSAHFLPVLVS
ARNT-TACC3 inh: disrupts binding between human ARNT and TACC3; AlphaScreen His-ARNT PAS-B/GST-TACC3 binding, luminescence; TACC3 fragment carries E629A point mutation; Q9Y6A5; hit rate 0.66% among 390,000; inhibition, % at 9.99 µM;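 active = mean inhibition of replicates at least 50% and at least half of replicates each reaching 50%; inconclusive = half or more replicates reach 50% but mean below 50%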;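 also: 0% = complete ARNT plus TACC3 wells and 100% = ARNT alone without TACC3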
PDI turbidity: blocks human protein disulfide isomerase activity. AID 588391. inhibition, % at 10 µM. P07237. PDI insulin aggregation turbidity, A650, 90 min. hit rate 0.052% among 350,000;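 active = mean inhibition across replicates of 30% or more, whatever share of single replicates reach that level; inconclusive = mean inhibition below 30% while every single replicate reaches 30%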
Target sequence (P07237 whole entry, looked up): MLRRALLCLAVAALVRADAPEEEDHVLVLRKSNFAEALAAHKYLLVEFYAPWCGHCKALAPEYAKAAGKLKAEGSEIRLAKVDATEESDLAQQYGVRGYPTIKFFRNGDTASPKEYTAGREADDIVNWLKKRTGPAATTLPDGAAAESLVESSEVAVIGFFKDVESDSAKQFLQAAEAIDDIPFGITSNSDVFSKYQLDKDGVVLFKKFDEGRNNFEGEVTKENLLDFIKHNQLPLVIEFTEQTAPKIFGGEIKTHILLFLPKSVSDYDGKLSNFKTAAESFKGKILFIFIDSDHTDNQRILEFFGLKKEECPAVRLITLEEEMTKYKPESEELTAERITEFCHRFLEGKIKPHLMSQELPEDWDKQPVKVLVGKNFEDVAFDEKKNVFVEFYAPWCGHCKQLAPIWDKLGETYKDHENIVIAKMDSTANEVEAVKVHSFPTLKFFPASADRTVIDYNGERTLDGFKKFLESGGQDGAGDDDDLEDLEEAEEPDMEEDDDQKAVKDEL
FGF22 binding-2: binds human FGF22 shifting its melting temperature | shares compounds with FGF22 binding-1 | recombinant FGF22 thermal shift, SYPRO orange fluorescence | thermal shift activity, °C (ΔTm) at 38 µM | hit rate 2% among 1,000 | AID 720646;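 active = fitted rise in melting shift crosses a set limit at or below the top valid dose tested; inconclusive = flat fit at mid-level activity, or a poor quality fit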
SYPRO no-protein: compound-only SYPRO artifact for FGF22 binders; shares compounds with FGF22 binding-1; compound-only SYPRO orange thermal shift counter-screen, no protein; AC50, µM (top dose mostly 38 µM); hit rate 2% among 1,000;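 active = rising signal whose fitted curve reaches the 0.54 level within the top valid dose, showing a melting point, actives reach about 13 µM in these data; inactive = the rest, including activity in the opposite direction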; also: value is where the raw curve crosses a fixed level and not half-maximal
Starred values were filed as active, the others as inactive; i = inactive; ? = inconclusive; . = no result given; [ ] = dose if it differs, or a comment. In the library only some 2.1% were active in any assay of this set; here they are far more common.

SMILES | MLL AF4-AF9 inh | FN deposit inh | ERp5 inh | FGF22 binding-1 | ARNT-TACC3 inh | PDI turbidity | FGF22 binding-2 | SYPRO no-protein
CC(=O)N1CCN(c2ccc([N+](=O)[O-])cc2C#N)CC1 | -1 | -1 | 0 | 0 | -2 | 20 | . | .
Cc1ccc(S(=O)(=O)N[C@H]2CC[C@H](CC(=O)N3CCc4ccccc4C3)O[C@@H]2CO)cc1 | -4 | 10 | 2 | 0 | -8 | . | . | .
O=C(CN1C(=O)NC2(CCCCCCC2)C1=O)N1CCc2ccccc2C1 | . | 8 | . | . | 1 | 9 | . | .
CC(=O)Nc1ccc2nc(NC(=O)COc3ccc(C)cc3)sc2c1 | -1 | -16 | 7 | 1.5* | 3 | -1 | -0.001 | 12µM*
O=C(COC(=O)CCCOc1ccc(Cl)cc1Cl)NCc1ccccc1 | -1 | -5 | 3 | 32* | -10 | -13 | 0.28 | i
O=[N+]([O-])c1cccc(-c2nnc(CNC3CC3)o2)c1 | 0 | -14 | 2 | 1 | -8 | -5 | . | .
CNC[C@H]1OCCCC[C@@H](C)Oc2ccc(NC(=O)Nc3ccc(C(F)(F)F)cc3)cc2C(=O)N([C@H](C)CO)C[C@@H]1C | 8 | . | -3 | 7.0* | 11 | . | 0.073[42 µM] | i
CCCNC(=O)N1[C@@H](CO)[C@@H](c2ccccc2)[C@@H]1CNC(=O)c1cccc(F)c1 | -2 | 26 | -14 | 0 | -24 | . | . | .
O=[N+]([O-])c1ccc2nc(NS(=O)(=O)c3ccccc3[N+](=O)[O-])sc2c1 | 1 | -1 | 0 | 2.4* | 7 | 13 | -0.44 | i
COc1ccc(NC(=O)CSc2nnc(C)c(=O)n2N)cc1 | -1 | 2 | 4 | 0 | -1 | -7 | . | .
COC(=O)c1c(NC(=O)Cc2ccccc2)sc(C)c1C | . | . | 4 | . | -3 | 4 | . | .
C[C@H]1CN([C@@H](C)CO)C(=O)Cc2cc(NS(=O)(=O)c3ccc(F)cc3)ccc2O[C@H]1CN(C)CC1CCCCC1 | 0 | . | 0 | 12* | 5 | . | 0.12 | i
O=[N+]([O-])c1ccc(N=Nc2ccc(O)cc2O)cc1 | . | -2 | . | . | -9 | 0 | . | .
COc1cccc(S(=O)(=O)N[C@H]2CC[C@H](CCn3cc(-c4ccccn4)nn3)O[C@@H]2CO)c1 | -1 | . | -1 | 0 | . | . | . | .
COc1ccc2o/c(=N\O)c(C(=O)Nc3ccc(C)cc3)cc2c1 | -2 | 2 | -1 | 2.3* | -4 | -4 | 0.091 | i
COc1ccc2c3c([nH]c2c1)[C@H](CO)N(C(C)=O)CC31CN(C(=O)c2ccc3c(c2)OCO3)C1 | -6 | . | -2 | 26* | . | . | 0.056 | i
O=C(N/N=C\c1cccnc1)c1cc(-c2ccc(Cl)s2)[nH]n1 | 0 | 5 | -2 | 1.3* | -4 | 0 | -0.19 | i
N#C[C@H]1[C@H](c2ccccc2-c2cccc(F)c2)[C@@H](CO)N1C(=O)C1CC1 | . | -8 | 1 | . | . | . | . | .
C[C@H](CO)N1C[C@H](C)[C@@H](CN(C)C(=O)NC2CCCCC2)Oc2ccc(NC(=O)C3CC3)cc2CC1=O | -3 | . | 0 | 0 | 1 | . | . | .
O=C(Nc1nc(-c2ccccn2)cs1)c1cc2ccccc2o1 | ? | 3 | 1 | 1.6* | 66* | 9 | -0.22 | i
CC(=O)Nc1c(O)nc(SCc2ccccc2C#N)[nH]c1=O | -1 | 4 | -10 | 0 | -15 | 0 | . | .
C[C@@H]1CN([C@@H](C)CO)C(=O)c2cc(C#Cc3cccnc3)cnc2O[C@H]1CN(C)C | -6 | 4 | -1 | 0 | -5 | . | . | .
C[C@H]1CN([C@@H](C)CO)C(=O)c2cccc(NC(=O)C3CCOCC3)c2O[C@H]1CN(C)Cc1ccc(C(F)(F)F)cc1 | -1 | . | 0 | 0 | -4 | . | . | .
COc1cccc(NC(=O)N(C)C[C@@H]2Oc3cc(-c4ccccc4F)ccc3S(=O)(=O)N([C@@H](C)CO)C[C@H]2C)c1 | 0 | -15 | 0 | 1.7* | 0 | . | 0.076[42 µM] | i
C[C@H](CO)N1C[C@H](C)[C@@H](CN(C)S(=O)(=O)c2ccccc2)OCCCC[C@H](C)Oc2ccc(NS(C)(=O)=O)cc2C1=O | 0 | . | 2 | 0 | -10 | . | . | .
SMILES | MLL AF4-AF9 inh | FN deposit inh | ERp5 inh | FGF22 binding-1 | ARNT-TACC3 inh | PDI turbidity | FGF22 binding-2 | SYPRO no-protein
O=C(Nc1ccc(F)cc1)N1CC(=O)N2[C@@H](CO)[C@H](c3ccc(-c4ccc(F)cc4)cc3)[C@@H]2C1 | 3 | -2 | -2 | . | . | . | . | .
N#Cc1ccc(-c2ccc3c(c2)[C@H]2[C@H](CCN2S(=O)(=O)c2ccccc2F)[C@@H](CO)N3)cc1 | . | -3 | . | 0 | -12 | . | . | .
C[C@H]1CN([C@@H](C)CO)C(=O)CCCn2cc(nn2)CO[C@@H]1CN(C)Cc1cccc(C(=O)O)c1 | -19 | -5 | -4 | 1.3* | 3 | . | -0.018 | i
CC(=O)N1[C@H](CO)[C@@H](c2ccccc2)C12CN(C(=O)c1ccccn1)C2 | -14 | . | -2 | 1.3* | . | . | 0.13[42 µM] | i
C[C@H]1CN([C@@H](C)CO)C(=O)c2cc(NS(C)(=O)=O)ccc2O[C@H]1CN(C)C(=O)Nc1cccc2ccccc12 | -2 | . | 6 | 0 | -9 | . | . | .
C[C@H](CO)N1C[C@H](C)[C@@H](CN(C)S(=O)(=O)c2ccccc2)Oc2c(NC(=O)C3CC3)cccc2C1=O | -7 | -5 | -5 | 2.6* | -2 | -4 | 0.092 | i
O=C(COc1ccc(S(=O)(=O)Nc2ccccc2)cc1)NCc1ccncc1 | -2 | 2 | ? | 14* | -12 | 3 | 0.21 | i
COc1ccc(C(=O)N/N=C/c2cccnc2)cc1 | 0 | 3 | 2 | 0 | 6 | -7 | . | .
COc1ccc(CN(C)C[C@H]2Oc3ccc(NC(=O)Cc4ccccc4)cc3C(=O)N([C@@H](C)CO)C[C@H]2C)cc1 | -2 | . | -3 | 8.9* | -1 | . | 0.064 | i
C[C@@H]1CN([C@@H](C)CO)C(=O)c2cc(NC(=O)Cc3cn(C)c4ccccc34)ccc2O[C@H]1CN(C)S(C)(=O)=O | -1 | -9 | 0 | 2.6* | -1 | . | 0.11[42 µM] | i
O=[N+]([O-])c1ccc(NN=Cc2ccccc2O)nc1 | 2 | . | 6 | 0 | 8 | 18 | . | .
CC(C)(CNCc1ccccc1)NS(=O)(=O)c1ccc(Cl)cc1 | -1 | 0 | -7 | 2.1* | -3 | 4 | 0.057 | i
O=C(CC1CC1)N1CC2(C1)[C@H](c1ccccc1)[C@H](CO)N2C(=O)c1cnccn1 | -11 | . | 2 | 1.4* | . | . | 0.17[42 µM] | i
CC1=CC(C)(C)N(C(=O)c2ccccc2)c2ccc(C)cc21 | . | -10 | . | . | -1 | 0 | . | .
